The values that follow come from ChEMBL document CHEMBL1129372, “Cyclopent[a]anthraquinones as DNA intercalating agents with covalent bond formation potential: synthesis and biological activity” (J Med Chem, 1996).

The subject of test [1] is Mus musculus. In words: Anti cancer activity was tested on day10, in mice bearing Lewis lung adenocarcinoma by injecting 0.8 mg/kg dose of compound intraperitoneally and average tumor volume was calculated. Particulars: route intraperitoneal. The class given is functional. The method, boiled down: (§1)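 BDF1 mice given Lewis lung carcinoma subcutaneously (footnote: 4 × 10⁶ cells; methods: 0.2 mL brei). Dosing was ip once daily for 5 days, starting day 3 after inoculation, with drug in DMSO. Controls received DMSO alone: four control mice and three mice per dose. Body weight change, mortality and tumor volume were recorded on days 7, 10 and 14. Tumor volume is given as T/C.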

Test [2] has as its system Mus musculus. As to the kind of experiment: Anti cancer activity was tested on day 14, in mice bearing Lewis lung adenocarcinoma by injecting 0.8 mg/kg dose of compound intraperitoneally and average tumor volume was calculated. The settings on record: route intraperitoneal. It counts as functional. The method, boiled down: as §1
Test [3] has as its system Mus musculus. As to the kind of experiment: (§2) Anti cancer activity was tested on day10, in mice bearing Lewis lung adenocarcinoma by injecting 0.4 mg/kg dose of compound intraperitoneally and average weight change was reported. The class given is functional. Particulars: route intraperitoneal. The method, boiled down:
as §1

The test system of test [4] is Mus musculus. As to the kind of experiment: Anti cancer activity was tested on day10, in mice bearing Lewis lung adenocarcinoma by injecting 0.8 mg/kg dose of compound intraperitoneally and average weight change was reported. It counts as functional. The settings on record: route intraperitoneal. Summed up:
as §1

Another test deals with SK-BR-3. As to the kind of experiment: Inhibition of cell growth was studied in human mammary adenocarcinoma (SKBR-3). The class given is functional, cell-based. Summed up:
(§3)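 Monolayer solid-tumor cells were assayed by SRB protein staining using six to seven concentrations. IC50 is the concentration reducing cell density to 50% of control, derived by median-effect plot.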

For a further test, the system named is DC3F/AD-II. As to the kind of experiment: Inhibition of cell growth was studied in chinese hamster lung cells resistant to actinomycin D (DC-3F/AD-II). It counts as functional, cell-based. Particulars: Cricetulus griseus. The method, boiled down:
as §3

Another test deals with DC3F. In words: Inhibition of cell growth was studied in chinese hamster lung cells (DC-3F). The class given is functional, cell-based. Particulars: Cricetulus griseus. Summed up:
as §3

Test [5] has as its system Mus musculus. In words: Anti cancer activity was tested on day10, in mice bearing Lewis lung adenocarcinoma by injecting 0.4 mg/kg dose of compound intraperitoneally and average tumor volume was calculated. Particulars: route intraperitoneal. The class given is functional. The method, boiled down:
as §1

A further test relates to HL-60. As to the kind of experiment: Inhibition of cell growth was studied in human promyelocytic leukemic (HL-60) cells. The class given is functional, cell-based. Summed up: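 HL-60 cells were exposed for 72 h and read by XTT-tetrazolium microculture assay: PMS-XTT incubation for 6 h at 37 °C, absorbance at 450 and 630 nm. Six to seven concentrations were tested. IC50 was derived by median-effect plot.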

In test [6] the test system is Mus musculus. As to the kind of experiment: Anti cancer activity was tested on day 7, in mice bearing Lewis lung adenocarcinoma by injecting 0.4 mg/kg dose of compound intraperitoneally and average tumor volume was calculated. It counts as functional. Particulars: route intraperitoneal. Summed up: as §1
Test [7] relates to Mus musculus. As to the kind of experiment: Anti cancer activity was tested on day 14, in mice bearing Lewis lung adenocarcinoma by injecting 0.8 mg/kg dose of compound intraperitoneally and average weight change was reported. It counts as functional. The settings on record: route intraperitoneal. Summed up: as §1
The next test deals with 833K. In words: Inhibition of cell growth was studied in human teratocarcinoma (833K). The class given is functional, cell-based. The method, boiled down: as §3
The test system of test [8] is Mus musculus. As to the kind of experiment: Anti cancer activity was tested on day 14, in mice bearing Lewis lung adenocarcinoma by injecting 0.4 mg/kg dose of compound intraperitoneally and a. average […] was reported. It counts as functional. Particulars: route intraperitoneal. Summed up: as §1
In test [9] the test system is Mus musculus. As to the kind of experiment: Anti cancer activity was tested on day 7, in mice bearing Lewis lung adenocarcinoma by injecting 2.0 mg/kg dose of compound intraperitoneally and average tumor volume was calculated. The class given is functional. Particulars: route intraperitoneal. The method, boiled down: (§4)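 Lewis lung carcinoma was implanted subcutaneously in BDF₁ mice at 4 × 10⁶ cells. Starting day 3, drug in DMSO was given ip once daily for 5 days; untreated controls received DMSO alone. Groups were four control mice and three mice per dose. Body weight change and average tumor volume (T/C) were recorded on days 7, 10 and 14 after treatment began.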

In test [10] the test system is Mus musculus. As to the kind of experiment: Anti cancer activity was tested on day 7, in mice bearing Lewis lung adenocarcinoma by injecting 2.0 mg/kg dose of compound intraperitoneally and average weight change was reported. Particulars: route intraperitoneal. The class given is functional. The method, boiled down:
as §4

The test system of test [11] is Mus musculus. The description is as §2. The class given is functional. Particulars: route intraperitoneal. The method, boiled down: as §4
The source holds these as a separate data set.

Test [12] relates to Mus musculus. In words: Anti cancer activity was tested on day 14, in mice bearing Lewis lung adenocarcinoma by injecting 0.4 mg/kg dose of compound intraperitoneally and average […] was reported. It counts as functional. The settings on record: route intraperitoneal. Summed up:
as §4

SMILES strings stand for the structures. Where “and” joins values, the source holds several entries; their conditions need not be identical. Equal values may be shown once.

As to `CNC(=O)OCc1cc2c(c3c1C1NC1C3)C(=O)c1ccccc1C2=O` (configuration not stated), the Average tumor volume in the test with Mus musculus [1] is 0.205 T/C; in the test on Mus musculus [2], 0.496 T/C; in the test with Mus musculus [5], 0.303 T/C; in the test with Mus musculus [8], 0.529 T/C. Besides, the Average weight change with Mus musculus [3] is -0.2 mg/kg; in the test with Mus musculus [4], -0.4 g; with Mus musculus [7] it was 0.5 g; with Mus musculus [8] it was 2 mg/kg. For the same molecule, the IC50 in the test with SK-BR-3 was found to be 19.9 µM; in the test with DC3F/AD-II it was 3.6 µM; with DC3F, 10.4 µM; in the test with HL-60, 6.03 µM; in the test with 833K, 23.9 µM. For the same molecule, the “Tumor volume treated/control ratio (T/C)” value in the test on Mus musculus [6] was 1.011 T/C and 0.529 T/C.

With `CNC(=O)OCc1cc2c(c3c1CCC3)C(=O)c1ccccc1C2=O`, the IC50 with HL-60 worked out at 274 µM.

On to `CO[C@@]12[C@H](COC(N)=O)C3=C(C(=O)C(C)=C(N)C3=O)N1C[C@@H]1N[C@@H]12` [MITOMYCIN], for which the Average tumor volume was 0.169 T/C in the test with Mus musculus [9]; 0.363 T/C in the test on Mus musculus [1]; 0.437 T/C with Mus musculus [2]; 0.411 T/C in the test on Mus musculus [5]; 0.515 T/C with Mus musculus [12]. For the same molecule, the Average weight change in the test on Mus musculus [4] is -1.8 g; in the test with Mus musculus [10], -2.7 g; in the test with Mus musculus [7] it was 0.2 g; with Mus musculus [11], -1.2 g; with Mus musculus [12], 0.6 g. In addition, the IC50 in the test with SK-BR-3 amounted to 0.993 µM; with DC3F/AD-II, 0.11 µM; in the test with DC3F, 0.082 µM; in the test with HL-60, 0.05 µM; with 833K, 0.328 µM. Moreover, in the test with Mus musculus [6], the “Tumor volume treated/control ratio (T/C)” value is 0.49 T/C and 0.356 T/C.

Take `NC(=O)OCc1cc2c(c3c1CCC3)C(=O)c1ccccc1C2=O`: in the test on HL-60, the half-inhibitory concentration (IC50) was determined as 123 µM.
